# Assay results pooled from the literature.
# Each line is one published result; the experiments were not run side by side.
# Target: Prostaglandin G/H synthase 2 (PTGS2, Homo sapiens, UniProt P35354)
# Effect on: enzyme activity
# Mode: inhibitor
# One construct used (P35354 18-604): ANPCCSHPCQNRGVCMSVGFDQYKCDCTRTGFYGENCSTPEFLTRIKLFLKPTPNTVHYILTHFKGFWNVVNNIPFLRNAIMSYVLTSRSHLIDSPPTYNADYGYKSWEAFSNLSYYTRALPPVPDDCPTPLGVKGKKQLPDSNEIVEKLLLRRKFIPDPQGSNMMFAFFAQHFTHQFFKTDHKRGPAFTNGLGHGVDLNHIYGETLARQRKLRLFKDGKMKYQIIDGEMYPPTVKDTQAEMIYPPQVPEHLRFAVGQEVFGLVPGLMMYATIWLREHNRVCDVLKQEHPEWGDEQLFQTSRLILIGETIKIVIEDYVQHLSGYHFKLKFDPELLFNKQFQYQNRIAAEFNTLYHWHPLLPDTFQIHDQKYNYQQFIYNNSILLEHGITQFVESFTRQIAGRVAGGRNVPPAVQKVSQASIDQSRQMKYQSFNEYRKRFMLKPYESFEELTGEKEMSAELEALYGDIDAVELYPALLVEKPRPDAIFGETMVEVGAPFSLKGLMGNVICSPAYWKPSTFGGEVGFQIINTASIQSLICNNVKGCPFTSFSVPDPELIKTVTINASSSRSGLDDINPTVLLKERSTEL
Structure (SMILES),test,IC50 [µM]
CS(=O)(=O)c1ccc(-c2ncc(Cl)cc2-c2nc3ccccc3s2)cc1,absorbance,0.23
COc1cc([C@H]2OC[C@H]3[C@@H]2CO[C@@H]3c2cc(OC)c(O)c(OC)c2)cc(OC)c1O,absorbance,2.49
O=Cc1cn(-c2nc(N3CCCC3)nc(N3CCOCC3)n2)c2ccccc12,,2
Cc1ccn2c(Nc3ccc(F)cc3)c(-c3ccc(S(C)(=O)=O)cc3)nc2c1,,0.08
O=C(O)c1ccc(O)cc1,absorbance,19.5
CC1=NN(c2cccc(Cl)c2)C(=O)/C1=C\c1cn(-c2nc(Cl)nc(N3CCOCC3)n2)c2ccccc12,,0.1
CS(=O)(=O)c1ccc(-n2cc(C=N/N=c3\[nH]c(-c4ccc(Br)cc4)cs3)c(-c3ccc([N+](=O)[O-])cc3)n2)cc1,,27.8
COc1ccc(-c2cc(=O)c3c(O)cc(O[C@@H]4O[C@H](CO)[C@@H](O)[C@H](O)[C@H]4O)cc3o2)cc1O,absorbance,0.973
COc1ccc(Nc2c(-c3ccc(S(C)(=O)=O)cc3)nc3cc(C)ccn23)cc1,,0.1
O=c1oc2c(O)c(O)cc3c(=O)oc4c(O)c(O)cc1c4c23,,4.62
O=C1/C(=C\c2cn(-c3nc(N4CCOCC4)nc(N4CCOCC4)n3)c3ccccc23)c2ccccc2N1c1c(Cl)cccc1Cl,,0.4
Cc1ccc(-c2nn(-c3ccc(S(C)(=O)=O)cc3)cc2/C=N\N=c2/[nH]c(-c3ccc([N+](=O)[O-])cc3)cs2)cc1,,11.3
CC(=O)c1ccc(N=Nc2c(C(=O)O)cc(O)c(O)c2O)cc1,,6.11
CC(C)Cc1ccc(-c2nn(-c3ccc(S(C)(=O)=O)cc3)cc2/C=N/N=c2\[nH]c(-c3ccc(Br)cc3)cs2)cc1,,3.01
O=Cc1cn(-c2nc(N3CCOCC3)nc(N3CCOCC3)n2)c2ccccc12,,0.03
Cc1ccn2c(Nc3ccc(Cl)cc3)c(-c3ccc(S(C)(=O)=O)cc3)nc2c1,,0.08
CS(=O)(=O)c1ccc(-n2cc(/C=N/N=c3\[nH]c(-c4ccc(Br)cc4)cs3)c(-c3ccc(Br)cc3)n2)cc1,,5.82
O=Cc1cn(-c2nc(N3CCCCC3)nc(N3CCCCC3)n2)c2ccccc12,,7
CC(=O)c1cccc(/N=N/c2cc(/C=C/C(=O)O)ccc2O)c1,,> 100
CCn1c(-c2nc3ccc(C(=O)N4CCCC(N)C4)cc3n2C)cc2ccccc21 (centres unmarked),,> 100
O=C1/C(=C\c2cn(-c3nc(N4CCCCC4)nc(N4CCOCC4)n3)c3ccccc23)c2ccccc2N1c1c(Cl)cccc1Cl,,1
COc1ccc(Nc2c(-c3ccc(S(C)(=O)=O)cc3)nc3cccc(C)n23)cc1,,0.09
CC1=NN(c2cccc(Cl)c2)C(=O)/C1=C\c1cn(-c2nc(N3CCCCC3)nc(N3CCOCC3)n2)c2ccccc12,,0.05
Cc1cccc2nc(-c3ccc(S(C)(=O)=O)cc3)c(Nc3ccc(F)cc3)n12,,0.08
NS(=O)(=O)c1ccc(-c2ncccc2-c2nc3ccccc3s2)cc1,absorbance,0.69
CS(=O)(=O)c1ccc(-n2cc(/C=N/N=c3\[nH]c(-c4ccc([N+](=O)[O-])cc4)cs3)c(-c3ccc([N+](=O)[O-])cc3)n2)cc1,,15.5
COc1ccc(Nc2c(-c3ccc(S(C)(=O)=O)cc3)nc3c(C)cccn23)cc1,,0.08
CC(=O)c1cccc(N=Nc2c(C(=O)O)cc(O)c(O)c2O)c1,,5.51
Cc1ccc(Nc2c(-c3ccc(S(C)(=O)=O)cc3)nc3cc(C)ccn23)cc1,,0.07
O=C1Nc2ccccc2/C1=C/c1cn(-c2nc(N3CCOCC3)nc(N3CCOCC3)n2)c2ccccc12,,1
CS(=O)(=O)c1ccc(-c2nc3ccccn3c2Nc2ccc(Cl)cc2)cc1,,0.07
NS(=O)(=O)c1ccc(-c2ncc(Cl)cc2-c2nc3ccccc3s2)cc1,absorbance,0.21
